Entries after “also recorded” stand apart in the source; their conditions may differ.
Legend:
JAK2^V617F allele burden = assay: PD: JAK2V617F allele burden; assay type: in vivo, human
Procedure, shortened: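 JAK2 allele burden was sampled on Day 1 of Cycles 1, 2 and 4, then every 3 cycles, during continuous 28-day oral dosing. On-treatment values were compared with the predose baseline. Analysis covered patients with ≥1 dose, a baseline value and ≥1 evaluable post-baseline assessment.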

[1] = test system: patients with myelofibrosis; assay: MF-associated symptoms; assay type: in vivo, human
Procedure, shortened: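 Symptoms were self-rated on the Myelofibrosis Symptom Assessment Form at baseline, on Day 1 of Cycles 2 and 4, then every 3 cycles, during daily oral dosing in 28-day cycles. Evaluable patients had ≥1 cycle treated and a baseline symptom score >2. Each symptom was scored for ≥50% reduction, with a subgroup of patients pretreated with a JAK2 inhibitor.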

`C[C@H](Nc1cc(-c2cnn(C)c2)cc(Nc2cnccn2)n1)c1ccc(F)cc1` [NS-018] was tested, and the “JAK2^V617F allele burden during treatment” value (JAK2^V617F allele burden; JAK2^V617F-positive patients) was “largely unchanged; also recorded: remained similar to the baseline value in almost all patients”, the “Patients with decrease in allele burden of ⩾25%” value (JAK2^V617F allele burden; at Cycle 7 in one and Cycle 16 in the other) was 2 patients and the “Reductions in symptom scores achieved in at least some patients” value ([1]; all symptoms measured) was “up to 100%”. The “Mean MF-SAF scores” value ([1]; by Week 4, all 8 assessed symptoms, total evaluable population) was “reductions in mean MF-SAF scores” and the “Mean MF-SAF symptom score” value ([1]; patients with previous JAK2 inhibitor treatment) was “reduction in mean score for all symptoms”.
